In brackets after ≈: the same amount, converted by molar mass. Activity calls are given as the source filed them. The rule behind the calls is not given here. Where a SMILES comes first, the peptide text is derived from it. [ ]: non-standard residue; d: D form. The star is where a group is joined. Triazol3yl(1,2,4-5-NH2) = Nc1nc(*)n[nH]1; dPhe(4-Cl) = N[C@H](Cc1ccc(Cl)cc1)C(=O)O; d2Nal = N[C@H](Cc1ccc2ccccc2c1)C(=O)O; Lys(iPr) = CC(C)NCCCC[C@H](N)C(=O)O; d3Pal = N[C@H](Cc1cccnc1)C(=O)O; Nicotinoyl = O=C(c1cccnc1)*
Experiments:
[1] = molecular target: T1, Gonadotropin-releasing hormone receptor (Rattus norvegicus, UniProt P30969); experiment: In vitro binding affinity of Gonadotropin-releasing hormone antagonist was measured in rat pituitary cell membranes; set-up: species or system Pituitary gland cell, Membrane
T1 sequence (P30969 whole entry): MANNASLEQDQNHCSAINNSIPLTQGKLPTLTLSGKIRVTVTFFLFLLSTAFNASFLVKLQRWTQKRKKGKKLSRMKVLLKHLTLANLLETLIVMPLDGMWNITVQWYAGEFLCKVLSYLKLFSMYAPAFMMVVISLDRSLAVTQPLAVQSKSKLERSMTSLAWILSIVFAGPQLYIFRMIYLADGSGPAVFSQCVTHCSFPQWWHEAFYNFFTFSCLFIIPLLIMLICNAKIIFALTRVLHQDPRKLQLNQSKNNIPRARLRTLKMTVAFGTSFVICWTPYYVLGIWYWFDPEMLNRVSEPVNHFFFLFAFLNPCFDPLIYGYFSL
Summary of the method: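 Displacement binding on pituitary cell membranes with [DAla6,NMe-Leu7,Pro9-NHEt]GnRH as standard; analogue KD values calculated from potencies relative to that standard derived from displacement data.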

Rattus norvegicus [2] = species: Rattus norvegicus; experiment: In vitro histamine release by rat mast cells.; settings: read-out: ED50 (the source's name)
Rattus norvegicus [3] = experiment: Potency (0.5 mg/rat) using anti-ovulatory assay, expressed as rat ovulating/total number of treated rats measured after sc administration; 6/6; format: functional, organism-based
Rattus norvegicus [4] = experiment: Potency (1 mg/rat) using anti-ovulatory assay, expressed as rat ovulating/total number of treated rats measured after sc administration; 2/8; format: functional, organism-based
[5] = molecular target: Gonadotropin-releasing hormone receptor (Rattus norvegicus) (UniProt P30969); experiment: Antagonist potency at GnRH receptor relative to a standard ([Ac-delta3Pro, DFpa2, DTrp3,6]GnRH).
Rattus norvegicus [6] = experiment: Potency (5 mg/rat) using anti-ovulatory assay, expressed as rat ovulating/total number of treated rats measured after sc administration; 14/20; format: functional, organism-based
Rattus norvegicus [7] = experiment: Potency (2.5 mg/rat) using anti-ovulatory assay, expressed as rat ovulating/total number of treated rats measured after sc administration; 2/8; format: functional, organism-based
Rattus norvegicus [8] = experiment: Potency (1 mg/rat) using anti-ovulatory assay, expressed as rat ovulating/total number of treated rats measured after sc administration; 5/5; format: functional, organism-based
Rattus norvegicus [9] = experiment: Potency (2 mg/rat) using anti-ovulatory assay, expressed as rat ovulating/total number of treated rats measured after sc administration; 2/10; format: functional, organism-based
Rattus norvegicus [10] = experiment: Potency (2 mg/rat) using anti-ovulatory assay, expressed as rat ovulating/total number of treated rats measured after sc administration; 1/10; format: functional, organism-based
Rattus norvegicus [11] = experiment: Potency (1.0 mg/rat) using anti-ovulatory assay, expressed as rat ovulating/total number of treated rats measured after sc administration; 5/5; format: functional, organism-based
Rattus norvegicus [12] = experiment: Potency (2.5 mg/rat) using anti-ovulatory assay, expressed as rat ovulating/total number of treated rats measured after sc administration; 0/7; format: functional, organism-based
Rattus norvegicus [13] = experiment: Potency (0.5 mg/rat) using anti-ovulatory assay, expressed as rat ovulating/total number of treated rats measured after sc administration; 8/18; format: functional, organism-based
Rattus norvegicus [14] = experiment: Potency (1 mg/rat) using anti-ovulatory assay, expressed as rat ovulating/total number of treated rats measured after sc administration; 1/17; format: functional, organism-based

Row | SMILES | Kd [1] [nM] | EC50 (Rattus norvegicus [2]) [µg/mL] | Relative potency [5] | further results
1 | CC(=O)N[C@H](Cc1ccc2ccccc2c1)C(=O)N[C@H](Cc1ccc(Cl)cc1)C(=O)N[C@H](Cc1cccnc1)C(=O)N[C@@H](CO)C(=O)N[C@@H](CCCCNc1n[nH]c(N)n1)C(=O)N[C@H](CCCCNc1n[nH]c(N)n1)C(=O)N[C@@H](CC(C)C)C(=O)N[C@@H](CCCCNC(C)C)C(=O)N1CCC[C@H]1C(=O)N[C@H](C)C(N)=O (Ac-[d2Nal][dPhe(4-Cl)][d3Pal]SK(Triazol3yl(1,2,4-5-NH2))[dK](Triazol3yl(1,2,4-5-NH2))L[Lys(iPr)]P[dA]-NH2) | 0.48 |  |  | 
2 | CC(C)C[C@H](NC(=O)[C@@H](CCCCNC(=NC#N)NCc1ccccn1)NC(=O)[C@H](CCCCNC(=NC#N)NCc1ccccn1)NC(=O)[C@H](CO)NC(=O)[C@H](Cc1c[nH]c2ccccc12)NC(=O)[C@H](Cc1cnc[nH]1)NC(=O)[C@@H]1CCC(=O)N1)C(=O)N[C@@H](CCCCNC(C)C)C(=O)N1CCC[C@H]1C(=O)N[C@H](C)C(N)=O | 0.27 |  |  | 
3 | CCCC/N=C(\NC#N)NCCCC[C@@H](NC(=O)[C@H](Cc1c[nH]cn1)NC(=O)[C@@H]1CCC(=O)N1)C(=O)N[C@@H](CO)C(=O)N[C@@H](Cc1ccc(O)cc1)C(=O)N[C@H](CCCCN/C(=N/CCCC)NC#N)C(=O)N[C@@H](CC(C)C)C(=O)N[C@@H](CCCCNC(C)C)C(=O)N1CCC[C@H]1C(=O)N[C@H](C)C(N)=O |  | 50 (≈ 34 µM) |  | 
4 | CC(=O)N[C@H](Cc1ccc2ccccc2c1)C(=O)N[C@H](Cc1ccc(F)cc1)C(=O)N[C@H](Cc1c[nH]c2ccccc12)C(=O)N[C@@H](CO)C(=O)N[C@@H](Cc1ccc(O)cc1)C(=O)N[C@H](CCCN=C(N)N)C(=O)N[C@@H](CC(C)C)C(=O)N[C@@H](CCCN=C(N)N)C(=O)N1CCC[C@H]1C(=O)NCC(N)=O (HELM PEPTIDE1{[ac].[O=C([C@@H](Cc1ccc2ccccc2c1)N[*:1])[*:2]].[O=C([C@@H](Cc1ccc(F)cc1)N[*:1])[*:2]].[dW].S.Y.[dR].L.R.P.G.[am]}$$$$V2.0) |  | 0.17 (≈ 0.118 µM) |  | 
5 | CC(C)C[C@H](NC(=O)[C@@H](CCCC/N=C(/NC#N)NC(C)C)NC(=O)[C@H](CCCC/N=C(/NC#N)NC(C)C)NC(=O)[C@H](CO)NC(=O)[C@H](Cc1c[nH]c2ccccc12)NC(=O)[C@H](Cc1c[nH]cn1)NC(=O)[C@@H]1CCC(=O)N1)C(=O)N[C@@H](CCCCNC(C)C)C(=O)N1CCC[C@H]1C(=O)N[C@H](C)C(N)=O | 0.32 |  | 0.3 | Activity (Rattus norvegicus [3]): inactive; Activity (Rattus norvegicus [4]): Active
6 | CC(C)C[C@H](NC(=O)[C@@H](CCCN=C(N)N)NC(=O)[C@H](Cc1ccc(O)cc1)NC(=O)[C@H](CO)NC(=O)[C@@H](Cc1cccnc1)NC(=O)[C@H](Cc1c[nH]cn1)NC(=O)[C@@H]1CCC(=O)N1)C(=O)N[C@@H](CCCCNc1n[nH]c(N)n1)C(=O)N1CCC[C@H]1C(=O)N[C@H](C)C(N)=O |  | 19 (≈ 14.5 µM) |  | 
7 | CC(C)C[C@H](NC(=O)[C@@H](CCCNC(=N)N)NC(=O)[C@H](Cc1ccc(O)cc1)NC(=O)[C@H](CO)NC(=O)[C@@H](CCCCNc1nnc(N)[nH]1)NC(=O)[C@H](Cc1cnc[nH]1)NC(=O)[C@@H]1CCC(=O)N1)C(=O)N[C@@H](CCCCNC(C)C)C(=O)N1CCC[C@H]1C(=O)N[C@H](C)C(N)=O | 0.27 |  |  | 
8 | CC(C)C[C@H](NC(=O)[C@@H](CCCCNC(=NC#N)NC1CCCCC1)NC(=O)[C@H](CCCCNC(=NC#N)NC1CCCCC1)NC(=O)[C@H](CO)NC(=O)[C@H](Cc1c[nH]c2ccccc12)NC(=O)[C@H](Cc1cnc[nH]1)NC(=O)[C@@H]1CCC(=O)N1)C(=O)N[C@@H](CCCCNC(C)C)C(=O)N1CCC[C@H]1C(=O)N[C@H](C)C(N)=O | 1.2 |  |  | 
9 | CCCC/N=C(\NC#N)NCCCC[C@H](NC(=O)[C@H](CC(C)C)NC(=O)[C@@H](CCCCNC(=O)c1cccnc1)NC(=O)[C@H](CCCCNC(=O)c1cccnc1)NC(=O)[C@H](CO)NC(=O)[C@H](Cc1c[nH]c2ccccc12)NC(=O)[C@H](Cc1c[nH]cn1)NC(=O)[C@@H]1CCC(=O)N1)C(=O)N1CCC[C@H]1C(=O)N[C@H](C)C(N)=O | 0.45 |  | 0.3 | Activity (Rattus norvegicus [6]): Weak activity
10 | CC(=O)N[C@H](Cc1ccc2ccccc2c1)C(=O)N[C@H](Cc1ccc(Cl)cc1)C(=O)N[C@H](Cc1cccnc1)C(=O)N[C@@H](CO)C(=O)N[C@@H](CCCCNC(=O)c1cccnc1)C(=O)N[C@H](CCCCNC(=O)c1cccnc1)C(=O)N[C@@H](CC(C)C)C(=O)N[C@@H](CCCCNC(C)C)C(=O)N1CCC[C@H]1C(=O)N[C@H](C)C(N)=O (Ac-[d2Nal][dPhe(4-Cl)][d3Pal]SK(Nicotinoyl)[dK](Nicotinoyl)L[Lys(iPr)]P[dA]-NH2) |  | > 300 |  | 
11 | CCCCCC/N=C(\NC#N)NCCCC[C@H](NC(=O)[C@H](CO)NC(=O)[C@H](Cc1c[nH]c2ccccc12)NC(=O)[C@H](Cc1c[nH]cn1)NC(=O)[C@@H]1CCC(=O)N1)C(=O)N[C@H](CCCCN/C(=N/CCCCCC)NC#N)C(=O)N[C@@H](CC(C)C)C(=O)N[C@@H](CCCCNC(C)C)C(=O)N1CCC[C@H]1C(=O)N[C@H](C)C(N)=O | 3.3 |  | 0.14 | Activity (Rattus norvegicus [7]): Weak activity; Activity (Rattus norvegicus [8]): inactive
12 | CCCCNC(=NC#N)NCCCC[C@@H](NC(=O)[C@H](Cc1ccc(O)cc1)NC(=O)[C@H](CO)NC(=O)[C@@H](Cc1cccnc1)NC(=O)[C@H](Cc1cnc[nH]1)NC(=O)[C@@H]1CCC(=O)N1)C(=O)N[C@@H](CC(C)C)C(=O)N[C@@H](CCCNC(=N)N)C(=O)N1CCC[C@H]1C(=O)N[C@H](C)C(N)=O | 1.7 |  |  | 
13 | C/N=C(\NC#N)NCCCC[C@@H](NC(=O)[C@H](CCCCN/C(=N\C)NC#N)NC(=O)[C@H](CO)NC(=O)[C@H](Cc1c[nH]c2ccccc12)NC(=O)[C@H](Cc1c[nH]cn1)NC(=O)[C@@H]1CCC(=O)N1)C(=O)N[C@@H](CC(C)C)C(=O)N[C@@H](CCCCNC(C)C)C(=O)N1CCC[C@H]1C(=O)N[C@H](C)C(N)=O | 0.24 |  |  | Activity (Rattus norvegicus [9]): Active
14 | CC(C)C[C@H](NC(=O)[C@@H](CCCCNc1n[nH]c(N)n1)NC(=O)[C@H](CCCCNc1n[nH]c(N)n1)NC(=O)[C@H](CO)NC(=O)[C@H](Cc1c[nH]c2ccccc12)NC(=O)[C@H](Cc1c[nH]cn1)NC(=O)[C@@H]1CCC(=O)N1)C(=O)N[C@@H](CCCCNC(C)C)C(=O)N1CCC[C@H]1C(=O)N[C@H](C)C(N)=O |  |  | 0.23 | Activity (Rattus norvegicus [10]): Active
15 | CC(C)C[C@H](NC(=O)[C@@H](CCCNc1n[nH]c(N)n1)NC(=O)[C@H](CCCNc1n[nH]c(N)n1)NC(=O)[C@H](CO)NC(=O)[C@H](Cc1c[nH]c2ccccc12)NC(=O)[C@H](Cc1c[nH]cn1)NC(=O)[C@@H]1CCC(=O)N1)C(=O)N[C@@H](CCCCNC(C)C)C(=O)N1CCC[C@H]1C(=O)N[C@H](C)C(N)=O | 0.21 | 158 (≈ 114 µM) | 0.2 | Activity (Rattus norvegicus [10]): Active
16 | CCCC/N=C(\NC#N)NCCC[C@@H](NC(=O)[C@H](Cc1c[nH]cn1)NC(=O)[C@@H]1CCC(=O)N1)C(=O)N[C@@H](CO)C(=O)N[C@@H](Cc1ccc(O)cc1)C(=O)N[C@H](Cc1cccnc1)C(=O)N[C@@H](CC(C)C)C(=O)N[C@@H](CCCCNC(C)C)C(=O)N1CCC[C@H]1C(=O)N[C@H](C)C(N)=O |  |  | 1.6 | Activity (Rattus norvegicus [11]): inactive; Activity (Rattus norvegicus [12]): Active
17 | CC(C)C[C@H](NC(=O)[C@@H](Cc1ccc(Nc2n[nH]c(N)n2)cc1)NC(=O)[C@H](Cc1ccc(Nc2n[nH]c(N)n2)cc1)NC(=O)[C@H](CO)NC(=O)[C@H](Cc1c[nH]c2ccccc12)NC(=O)[C@H](Cc1c[nH]cn1)NC(=O)[C@@H]1CCC(=O)N1)C(=O)N[C@@H](CCCCNC(C)C)C(=O)N1CCC[C@H]1C(=O)N[C@H](C)C(N)=O |  | 50 (≈ 33.8 µM) | 1.3 | Activity (Rattus norvegicus [13]): Weak activity; Activity (Rattus norvegicus [14]): Active
18 | CC(C)C[C@H](NC(=O)[C@@H](CCCCNc1n[nH]c(N)n1)NC(=O)[C@H](Cc1ccc(O)cc1)NC(=O)[C@H](CO)NC(=O)[C@@H](CCCCNc1n[nH]c(N)n1)NC(=O)[C@H](Cc1c[nH]cn1)NC(=O)[C@@H]1CCC(=O)N1)C(=O)N[C@@H](CCCCNC(C)C)C(=O)N1CCC[C@H]1C(=O)N[C@H](C)C(N)=O |  | > 150 |  | 
19 | CC(C)C[C@H](NC(=O)[C@@H](Cc1cccnc1)NC(=O)[C@H](Cc1ccc(O)cc1)NC(=O)[C@H](CO)NC(=O)[C@@H](Cc1cccnc1)NC(=O)[C@H](Cc1cnc[nH]1)NC(=O)[C@@H]1CCC(=O)N1)C(=O)N[C@@H](CCCCNC(C)C)C(=O)N1CCC[C@H]1C(=O)N[C@H](C)C(N)=O | 0.08 |  |  | 

Source: ChEMBL document CHEMBL1125607, “Novel gonadotropin-releasing hormone antagonists: peptides incorporating modified N omega-cyanoguanidino moieties” (J Med Chem, 1991)
